In ChEMBL document CHEMBL4422685, “Design, synthesis and evaluation of a series of 5-methoxy-2,3-naphthalimide derivatives as AcrB inhibitors for the reversal of bacterial resistance” (Bioorg Med Chem Lett, 2019):

Tests used:
[1] = biological target: T1, Multidrug efflux pump subunit AcrB (Escherichia coli (strain K12)) (UniProt P31224); test: Inhibition of AcrB in wild-type drug-resistant Escherichia coli […] assessed as potentiation of erythromycin-induced antimicrobial activity by measuring erythromycin MIC at 128 ug/ml by checkerboard titration method (reference value: 64 ug/ml)
T1 sequence (whole entry): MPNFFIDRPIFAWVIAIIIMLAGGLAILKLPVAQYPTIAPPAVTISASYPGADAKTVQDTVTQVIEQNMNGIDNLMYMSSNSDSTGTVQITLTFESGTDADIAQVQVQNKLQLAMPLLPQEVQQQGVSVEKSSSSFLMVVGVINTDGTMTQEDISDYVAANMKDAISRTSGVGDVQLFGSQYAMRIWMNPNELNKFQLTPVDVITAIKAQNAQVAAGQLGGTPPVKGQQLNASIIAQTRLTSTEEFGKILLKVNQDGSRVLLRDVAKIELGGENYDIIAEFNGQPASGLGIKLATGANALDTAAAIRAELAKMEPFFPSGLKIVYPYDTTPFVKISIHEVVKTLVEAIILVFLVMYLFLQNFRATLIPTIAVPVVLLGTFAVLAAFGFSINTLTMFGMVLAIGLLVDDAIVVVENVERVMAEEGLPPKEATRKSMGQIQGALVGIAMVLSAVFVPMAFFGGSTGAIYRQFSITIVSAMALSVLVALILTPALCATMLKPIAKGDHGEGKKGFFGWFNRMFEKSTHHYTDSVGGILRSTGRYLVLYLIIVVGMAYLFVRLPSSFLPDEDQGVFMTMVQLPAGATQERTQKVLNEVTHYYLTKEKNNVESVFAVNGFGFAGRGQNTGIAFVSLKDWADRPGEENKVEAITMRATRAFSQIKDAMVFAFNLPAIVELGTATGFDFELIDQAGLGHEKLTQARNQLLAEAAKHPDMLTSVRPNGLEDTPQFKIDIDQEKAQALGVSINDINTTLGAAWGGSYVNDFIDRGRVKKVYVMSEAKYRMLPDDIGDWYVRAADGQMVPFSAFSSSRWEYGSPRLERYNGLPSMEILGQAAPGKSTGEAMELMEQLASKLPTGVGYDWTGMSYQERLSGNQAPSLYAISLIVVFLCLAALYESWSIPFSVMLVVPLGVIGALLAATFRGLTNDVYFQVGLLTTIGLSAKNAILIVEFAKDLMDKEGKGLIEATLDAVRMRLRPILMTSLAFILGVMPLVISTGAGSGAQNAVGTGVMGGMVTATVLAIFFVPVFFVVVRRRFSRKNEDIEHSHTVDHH

[2] = biological target: T1, Multidrug efflux pump subunit AcrB (Escherichia coli (strain K12)); test: Inhibition of AcrB in wild-type drug-resistant Escherichia coli […] assessed as potentiation of erythromycin-induced antimicrobial activity by measuring erythromycin MIC at 32 ug/ml by checkerboard titration method (reference value: 64 ug/ml)
[3] = biological target: T1, Multidrug efflux pump subunit AcrB (Escherichia coli (strain K12)); test: Inhibition of AcrB in wild-type drug-resistant Escherichia coli […] assessed as potentiation of tetraphenyl phosphonium chloride-induced antimicrobial activity by measuring tetraphenyl phosphonium chloride MIC at 16 ug/ml by checkerboard titration method (reference value: 1024 ug/ml)
[4] = biological target: T1, Multidrug efflux pump subunit AcrB (Escherichia coli (strain K12)); test: Inhibition of AcrB in wild-type drug-resistant Escherichia coli […] assessed as potentiation of tetraphenyl phosphonium chloride-induced antimicrobial activity by measuring tetraphenyl phosphonium chloride MIC at 8 ug/ml by checkerboard titration method (reference value: 1024 ug/ml)
[5] = biological target: T1, Multidrug efflux pump subunit AcrB (Escherichia coli (strain K12)); test: Inhibition of AcrB in wild-type drug-resistant Escherichia coli […] assessed as potentiation of levofloxacin-induced antimicrobial activity by measuring levofloxacin MIC at 32 ug/ml by checkerboard titration method (reference value: 0.063 ug/ml)
[6] = biological target: T1, Multidrug efflux pump subunit AcrB (Escherichia coli (strain K12)); test: Inhibition of AcrB in wild-type drug-resistant Escherichia coli […] assessed as potentiation of chloramphenicol-induced antimicrobial activity by measuring chloramphenicol MIC at 8 ug/ml by checkerboard titration method (Rvb =16 ug/ml)
Escherichia coli [7] = test: Toxicity against wild-type drug-resistant Escherichia coli […] at 128 ug/ml; assay type: organism-based; conditions: in vivo
How it was run: (§1)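 MIC determination against wild-type resistant E. coli BW25113 and an isogenic acrB-deleted strain; highest concentration tested 128 mg/L.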

[8] = biological target: T1, Multidrug efflux pump subunit AcrB (Escherichia coli (strain K12)); test: Inhibition of AcrB in wild-type drug-resistant Escherichia coli […] assessed as potentiation of levofloxacin-induced antimicrobial activity by measuring levofloxacin MIC at 16 ug/ml by checkerboard titration method (reference value: 0.063 ug/ml)
[9] = biological target: T1, Multidrug efflux pump subunit AcrB (Escherichia coli (strain K12)); test: Inhibition of AcrB in wild-type drug-resistant Escherichia coli […] assessed as potentiation of chloramphenicol-induced antimicrobial activity by measuring chloramphenicol MIC at 64 ug/ml by checkerboard titration method (Rvb =16 ug/ml)
[10] = biological target: T1, Multidrug efflux pump subunit AcrB (Escherichia coli (strain K12)); test: Inhibition of AcrB in wild-type drug-resistant Escherichia coli […] assessed as potentiation of erythromycin-induced antimicrobial activity by measuring erythromycin MIC at 64 ug/ml by checkerboard titration method (reference value: 64 ug/ml)
[11] = biological target: T1, Multidrug efflux pump subunit AcrB (Escherichia coli (strain K12)); test: Inhibition of AcrB in wild-type drug-resistant Escherichia coli […] assessed as potentiation of tetraphenyl phosphonium chloride-induced antimicrobial activity by measuring tetraphenyl phosphonium chloride MIC at 128 ug/ml by checkerboard titration method (reference value: 1024 ug/ml)
[12] = biological target: T1, Multidrug efflux pump subunit AcrB (Escherichia coli (strain K12)); test: Inhibition of AcrB in wild-type drug-resistant Escherichia coli […] assessed as potentiation of levofloxacin-induced antimicrobial activity by measuring levofloxacin MIC at 64 ug/ml by checkerboard titration method (reference value: 0.063 ug/ml)
[13] = biological target: T1, Multidrug efflux pump subunit AcrB (Escherichia coli (strain K12)); test: Inhibition of AcrB in wild-type drug-resistant Escherichia coli […] assessed as potentiation of erythromycin-induced antimicrobial activity by measuring erythromycin MIC at 8 ug/ml by checkerboard titration method (reference value: 64 ug/ml)
Escherichia coli [14] = test: Toxicity against AcrB deficient Escherichia coli AcrB lacking at 128 ug/ml; assay type: organism-based; conditions: in vivo; how it was run: as §1
[15] = biological target: T1, Multidrug efflux pump subunit AcrB (Escherichia coli (strain K12)); test: Inhibition of AcrB in wild-type drug-resistant Escherichia coli […] assessed as potentiation of tetraphenyl phosphonium chloride-induced antimicrobial activity by measuring tetraphenyl phosphonium chloride MIC at 32 ug/ml by checkerboard titration method (reference value: 1024 ug/ml)
[16] = biological target: T1, Multidrug efflux pump subunit AcrB (Escherichia coli (strain K12)); test: Inhibition of AcrB in wild-type drug-resistant Escherichia coli […] assessed as potentiation of tetraphenyl phosphonium chloride-induced antimicrobial activity by measuring tetraphenyl phosphonium chloride MIC at 64 ug/ml by checkerboard titration method (reference value: 1024 ug/ml)
[17] = biological target: T1, Multidrug efflux pump subunit AcrB (Escherichia coli (strain K12)); test: Inhibition of AcrB in wild-type drug-resistant Escherichia coli […] assessed as potentiation of levofloxacin-induced antimicrobial activity by measuring levofloxacin MIC at 8 ug/ml by checkerboard titration method (reference value: 0.063 ug/ml)
Escherichia coli [18] = test: Disruption of Escherichia coli inner membrane integrity at 128 ug/ml after 10 mins by DiOC2(3) probe based fluorescence assay; assay type: ADME, organism-based; conditions: in vivo
How it was run: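 Bacterial suspensions pre-exposed to compound for 10 min, then DiOC2(3) added and fluorescence followed to plateau. Cells re-energized with 0.5% glucose; membrane potential (inside negative) read as fluorescence rise to plateau, then collapsed with the proton ionophore CCCP. Untreated cells run alongside.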

COc1ccc(CN2C(=O)c3cc4cccc(OC)c4cc3C2=O)cc1
MIC [1]: 32 µg/mL | MIC [2]: 32 µg/mL | MIC [3]: 1020 µg/mL | MIC [4]: 1020 µg/mL | MIC [5]: 0.063 µg/mL | MIC [6]: 16 µg/mL | Activity (Escherichia coli [7]): Non-Toxic | MIC [8]: 0.063 µg/mL | MIC [9]: 16 µg/mL | MIC [10]: 32 µg/mL | MIC [11]: 1020 µg/mL | MIC [12]: 0.063 µg/mL | MIC [13]: 64 µg/mL | Activity (Escherichia coli [14]): Non-Toxic | MIC [15]: 1020 µg/mL | MIC [16]: 1020 µg/mL | MIC [17]: 0.063 µg/mL

CCCCCN1C(=O)c2cc3cccc(OC)c3cc2C1=O
MIC [1]: 8 µg/mL | MIC [2]: 32 µg/mL | MIC [3]: 1020 µg/mL | MIC [4]: 1020 µg/mL | MIC [5]: 0.063 µg/mL | MIC [6]: 16 µg/mL | Activity (Escherichia coli [7]): Non-Toxic | MIC [8]: 0.063 µg/mL | MIC [9]: 8 µg/mL | MIC [10]: 32 µg/mL | MIC [11]: 512 µg/mL | MIC [12]: 0.0313 µg/mL | Activity (Escherichia coli [18]): Non-Toxic | MIC [13]: 64 µg/mL | Activity (Escherichia coli [14]): Non-Toxic | MIC [15]: 1020 µg/mL | MIC [16]: 1020 µg/mL | MIC [17]: 0.063 µg/mL
